Published values from different studies.
Compare with care: the assays were run in different laboratories.
Target: MAP/microtubule affinity-regulating kinase 4 (MARK4, Homo sapiens, UniProt Q96L34)
Residues used in one study (Q96L34 1-752): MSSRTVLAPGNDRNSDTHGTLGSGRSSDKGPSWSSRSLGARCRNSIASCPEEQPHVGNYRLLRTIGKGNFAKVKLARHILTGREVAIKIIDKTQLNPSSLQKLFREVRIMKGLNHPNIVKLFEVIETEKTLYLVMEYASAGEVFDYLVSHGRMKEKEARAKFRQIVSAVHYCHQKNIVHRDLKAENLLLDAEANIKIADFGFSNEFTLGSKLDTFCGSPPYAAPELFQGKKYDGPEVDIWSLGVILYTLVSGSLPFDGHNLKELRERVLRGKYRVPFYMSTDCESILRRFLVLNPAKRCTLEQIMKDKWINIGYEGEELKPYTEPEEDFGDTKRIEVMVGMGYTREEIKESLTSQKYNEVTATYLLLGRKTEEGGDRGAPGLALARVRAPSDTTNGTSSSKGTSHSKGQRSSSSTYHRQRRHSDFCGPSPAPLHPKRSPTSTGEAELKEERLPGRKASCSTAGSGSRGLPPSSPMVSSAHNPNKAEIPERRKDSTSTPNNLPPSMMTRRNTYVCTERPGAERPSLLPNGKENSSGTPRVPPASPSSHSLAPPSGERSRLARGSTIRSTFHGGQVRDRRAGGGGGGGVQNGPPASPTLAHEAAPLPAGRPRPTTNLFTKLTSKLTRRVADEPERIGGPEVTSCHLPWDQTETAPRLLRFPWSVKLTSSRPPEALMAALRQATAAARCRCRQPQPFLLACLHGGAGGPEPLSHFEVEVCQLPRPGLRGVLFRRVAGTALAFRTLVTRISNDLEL

O=C(c1ccc(Nc2ncc(Cl)c(-c3cc4ccccc4s3)n2)cc1)N1CCC(N2CCCC2)CC1  remaining binding (binding, competition with immobilised ligand; 1 µM): 28%
CC1CCCN1c1nccc(-c2cnn3ncccc23)n1 (centres unmarked)  remaining binding (binding; 1 µM): 98%
CC(C)CC(=O)N1CCc2nc(-c3ccc(Br)cc3)nc(N(C)Cc3ccccc3)c2C1  remaining binding (cell-free assay, competition with immobilised ligand; 0.1 µM): 100%
CN(CCCC(F)(F)F)c1nccc(-c2cnn3ncccc23)n1  remaining binding (binding; 1 µM): 90%
FC(F)(F)c1ccc2c(c1)nc(-c1cccnc1)n2C1CC1  remaining binding (cell-free assay, competition with immobilised ligand; 1 µM): 100%
COc1ncc2cc3ccccc3nc2c1C#N  remaining binding (cell-free assay, competition with immobilised ligand; 5 µM): 64%
O=C(c1ccc(Nc2nccc(-c3cc4ccccc4s3)n2)cc1)N1CCC(N2CCCC2)CC1  remaining binding (binding, competition with immobilised ligand; 1 µM): 84%
c1cnn2ncc(-c3ccnc(N4CCC45COC5)n3)c2c1  remaining binding (binding; 1 µM): 84%
O=C(NCC1CCOCC1)c1n[nH]cc1NC(=O)c1c(F)cccc1F  remaining binding (binding, competition with immobilised ligand; 1 µM): 98%
Nc1ncc2c(n1)-c1c([nH]c3ccc(C#CC4CC4)cc13)CCCC2  remaining binding (binding, competition with immobilised ligand; 1 µM): 100%
O=C(NCCCN1CCOCC1)c1ccc(Nc2ncc(Cl)c(-c3ccc(Cl)s3)n2)cc1  remaining binding (binding, competition with immobilised ligand; 1 µM): 24%
CNC(=O)[C@@H]1CC[C@@H](n2c(-c3ccc4cnccc4c3)nc3ccc(C(=O)NCc4cccc(C(N)=O)c4)cc32)C1  remaining binding (binding, competition with immobilised ligand; 1 µM): 98%
CC(=O)c1c(NS(C)(=O)=O)c2cc(-c3ccc(Cl)cc3)c(-c3ccc(Cl)cc3Cl)nc2n(C)c1=O  remaining binding (cell-free assay, competition with immobilised ligand; 1 µM): 100%
COc1cnc(Nc2cccc(S(N)(=O)=O)c2)nc1N1CCN(c2ccccc2)C(=O)C1  remaining binding (binding, competition with immobilised ligand; 1 µM): 100%
C[C@@H]1CCN(c2nccc(-c3cnn4ncccc34)n2)C1  remaining binding (binding; 1 µM): 100%
Cc1c(NC(=O)c2cc(C(N)=O)nc3cc(F)ccc23)c(C(F)(F)F)nn1Cc1ccc(C(C)(C)C)cc1  remaining binding (cell-free assay, competition with immobilised ligand; 1 µM): 97%
CN(c1nccc(-c2cnn3ncccc23)n1)C1CC1  remaining binding (binding; 1 µM): 76%
COc1cc(-c2cn(C3CCc4ccccc4N(CC(F)(F)F)C3=O)nn2)ccc1-n1ccc(C)n1 (centres unmarked)  remaining binding (cell-free assay, competition with immobilised ligand; 1 µM): 100%
CN(C)c1nccc(-c2cnc3ncccn23)n1  remaining binding (binding; 1 µM): 93%
CNCc1ccccc1-c1csc([C@@H](C)Nc2nc(C)nc3cc(OC)c(OC)cc23)c1  remaining binding (cell-free assay, competition with immobilised ligand; 1 µM): 100%
